Data: the EternaBench riboswitch data

Legend:
[1] = test system: MS2 coat protein; assay: apparent Kd, MS2 coat protein; higher = weaker binding; RNA-MaP array; theophylline 2 mM where present
Method in brief: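 Stalled E. coli RNA polymerase transcribed the designs on Illumina sequencing-chip clusters. SNAP-549-labelled MS2 coat protein was titrated from 0.7 or 1.5 nM, doubling to 3 µM, without and then with constant ligand, in 100 mM Tris-HCl pH 7.5, 80 mM KCl, 4 mM MgCl2, BSA, DTT, yeast tRNA and Tween-20. Per-cluster binding curves were fitted to green signal normalised to red-channel RNA signal and control-cluster median Fmax. The apparent Kd is the median of the filtered fits.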

[2] = test system: MS2 coat protein; assay: apparent Kd, MS2 coat protein; higher = weaker binding; RNA-MaP array
Method in brief: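 For each design, the apparent Kd is the median of binding-curve fits across its clusters. Designs measured on fewer than 10 clusters were dropped. The RNAs were transcribed from sequenced DNA templates on an Illumina sequencing chip and incubated at room temperature, with or without input ligand, with fluorescently labeled MS2 coat protein at 1.5 nM to 3 μM.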

[3] = ligand present: theophylline, designed as: ON switch for theophylline
[4] = designed as: ON switch for theophylline, no ligand
[5] = designed as: OFF switch for theophylline, no ligand
[6] = ligand present: theophylline, designed as: OFF switch for theophylline
[7] = designed as: OFF switch for flavin mononucleotide, no ligand
[8] = ligand present: flavin mononucleotide, designed as: OFF switch for flavin mononucleotide

Sequence | apparent Kd [1, 5] | apparent Kd [1, 6] | apparent Kd [2, 7] | apparent Kd [2, 8] | further results
AAAAUAAAUAAAACACGUAACAUGAAGGAUACCAGACAGGAAACUGUCCCUUGGCAGCCUCUACAUGAGGAUCACCCAUGUCGUG |  |  |  |  | apparent Kd [1, 3]: 30.8 nM
AAAAUAAAUAAAACACGUAACAUGAAGGAUACCAGCCAGAAAACUGGCCCUUGGCAGCCUCUACAUGAGGAUCACCCAUGUCGUG |  |  |  |  | apparent Kd [1, 4]: 305 nM; apparent Kd [1, 3]: 28 nM
AAACGUUGCUCAGAUACCAGACAUGAGGAUCACCCAUGUACCGAGGUACCCGAAAGGAAUGUCCCUUGGCAGCUGAGCAACGAAA | 11 nM | 123 nM |  |  | 
AAAUAAAUCACAUGAGGAUCACCCAUGGAUACCAGGCCUGGAAACAGCCCUUGGCAGCCACAUGAGGAUCACCCAUGUGCUAAUA | 213 nM | 219 nM |  |  | 
AACUGGAAAAGUGAUACCAGAGACAUGAGGAUCACCCAUGUACAUGAGGAUCACCCAUGUCUCCCUUGGCAGCACAAAAGGGAGA | 30.6 nM | 64.8 nM |  |  | 
AAUUGCGUUGGUGAGGCGGUUAAUGGCGAUACCAGCGUGGAAACACGCCCUUGGCAGCGCCAAAACAUGAGGAUCACCCAUGUUA | 73.5 nM | 200 nM |  |  | 
ACACAUGAGGAUCACCCAUGUCCAAUAGAUACCAGUGAUACGGUGCACCCUUGGCAGCUGUUACUGAGUGAUGGUUCCCUCGGAA |  |  |  |  | apparent Kd [1, 4]: 67.6 nM; apparent Kd [1, 3]: 97.1 nM
ACAUAGAGAUUAAUCGUGGGCAUACUCGAUACCAGUAUUUUAACCUACCCUUGGCAGCGACAUGAGGAUCACCCAUGUGAGAUGA | 22.2 nM | 39.5 nM |  |  | 
ACAUCCAGGUUAAUCGUGGACAUGGUCGAUACCAGUAUUUUAAUCUACCCUUGGCAGCGACAUGAGGAUCACCCAUGUGCGAUGA | 14.3 nM | 31.4 nM |  |  | 
ACAUGAGGAUCACCCAUGUCUGCCACUGAUACCAGCGGAAGAAAACGCCCUUGGCAGCAGAACAUGAGGAUCACCCAUGUAGGCU |  |  |  |  | apparent Kd [1, 4]: 274 nM
ACAUGAGGAUCACCCAUGUGCCGUCUUGAUACCAGACGCGAAGUAGUCCCUUGGCAGCAACUACGUGACGGUCGCGCAUGUGUAG | 16.6 nM | 28.6 nM |  |  | 
ACAUGAGGAUCACCCAUGUUCCUCGCCGAUACCAGUGAAGAAGAACGCCCUUGGCAGCGGAAAGAAUAUUUUGGAGAUGAGGUAU | 164 nM | 189 nM |  |  | 
ACAUGAGGAUCCGAUACCAGCCACAUGAGGAUCACCCAUGUAGUACAUGAGGAUCACCCAGGCCCUUGGCAGCGGACAUGAGGAU | 178 nM | 1900 nM |  |  | 
ACCAGCACACAUGAUACCAGCGACAUGAGGAUCACCCAUGUACGGCGUGUAUCGAAAGGUUGCCCUUGGCAGCAUGAUAGUGCUA | 12.8 nM | 129 nM |  |  | 
ACCUACACGGAGACGUGUAGGAGUAAUGAUACCAGCAUGGAGACAUGCCCUUGGCAGCGUUACAUGAGGAUCACCCAUGUACGUU | 10.2 nM | 14.1 nM |  |  | 
ACGAACUGUAGUGAUACCAGACACACAUGAGGAUCACCCAUGUUGUUAGCAUGGUGAAUAGUCCCUUGGCAGCACAGUUAGUUCG | 98.6 nM | 217 nM |  |  | 
UAGCGGACUGUGAGGAUAUAGCAAAUUCAACAAUUCUAGAAGGCACAUGAGGAUCACCCAUGUAGAGUGAUUAA |  |  | 38.5 nM | 70.7 nM | 
UAGGAUUAAGGAGGAUAUCGCCAAUAAGCUUCGCGAGAAGGCCUAUAUACAUGAGGAUCACCCAUGUUUGGUUGUUAGUGUCUU |  |  | 7.9 nM | 10.6 nM | 
UAGGUGCUCUAAGGAUAUUAUACAUGAGGAUCACCCAUGUGGCGACCAAGGGUAGAAGAGGAACUUAAGAAGGUAGAUGUAUAG |  |  | 43.2 nM | 34 nM | 
UAUCUUGAUAGAGGAUAUGAUAUUAAAGAAUAAUCAGAAGGCUAGUCAGAUCUUCUACAUGAGGAUCACCCAUGUUCGCGAACC |  |  | 211 nM | 208 nM | 
UAUGGCAACUUAGGAUAUCAAUGCAUCGAUUAUUGAGAAGGAAGAAACAUGAGGAUCACCCAUGUCUCUACAGGGAUAAGGACC |  |  | 7.38 nM | 7.98 nM | 
UAUUUGUUGAAGAAGGAGCGUACAUGAGGAUCACCCAUGUCCAACGUCUACGCGGGUUAUGUUAGCUAGGAUAUUCCGAAAUGG |  |  | 28.3 nM | 22.1 nM | 
UCACACGUUGUAGGAUAUGUCACGCAUAGAACAUGAGGAUCACCCAUGUAUCCCUGUCAUGCCAGACAGAAGGACACUAACGCG |  |  | 55.5 nM | 129 nM | 
UCGAACGGGCAAGGAUAUCGAAGAUCCAAAAUUCGAGAAGGUGCAUGUGAUCGUCCGGUGUCACAUGAGGAUCACCCAUGUCAA |  |  | 354 nM | 179 nM | 
UCGGAAAAGAAAGGAUAUCGCAUGGAUUGUUGUCGAGAAGGUUCAAAUCGACAUGAGGAUCACCCAUGUCGAGUCCAUACUCCU |  |  |  |  | apparent Kd ([2]; designed as: ON switch for flavin mononucleotide, no ligand): 76 nM; apparent Kd ([2]; ligand present: flavin mononucleotide, designed as: ON switch for flavin mononucleotide): 53.7 nM
UCGGUAUAUACAGGAUAUGGUCAAUACAUGAGGAUCACCCAUGUUAGAGCGGCAAAUAGGAUCUUCCAGAAGGGUACUUGCUUA |  |  | 14.8 nM | 11.5 nM | 
